Laboratory results as given in ChEMBL document CHEMBL1126631, “Synthesis and biological activities of angiotensin II, Sarilesin, and Sarmesin analogues containing Aze or Pip at position 7” (J Med Chem, 1993).

Molecular target: Angiotensin II receptor (Rattus norvegicus) (UniProt P29089+P25095+P35351)
Assay: Evaluated for its agonistic activity using rat uterus bioassay in Dawley rats (% of ANG II)
Type: functional, tissue-based
Procedure, shortened: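 Defatted uterine horns from diethylstilbestrol-primed virgin Sprague–Dawley rats (150–250 g), suspended under 1-g tension in a 3-mL oxygenated bath (150 mM NaCl, 5.6 mM KCl, 0.18 mM NaHCO3, 1.4 mM glucose, pH 7.0). Isotonic contractions recorded; activity found by matching the response to an equivalent human ANGII response. Values are means of the stated number of experiments.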

Agonist activity | SMILES
98 | CC[C@H](C)[C@H](NC(=O)[C@H](Cc1ccc(O)cc1)NC(=O)[C@@H](NC(=O)[C@H](CCCN=C(N)N)NC(=O)CNC)C(C)C)C(=O)N[C@@H](Cc1c[nH]cn1)C(=O)N1CCC1C(=O)N[C@@H](Cc1ccccc1)C(=O)O (stereo not given in full)
< 0.1 | CC[C@@H](C)[C@H](NC(=O)[C@H]1CCCCN1C(=O)[C@H](Cc1c[nH]cn1)NC(=O)[C@@H](NC(=O)[C@H](Cc1ccc(O)cc1)NC(=O)[C@@H](NC(=O)[C@H](CCCN=C(N)N)NC(=O)CNC)C(C)C)[C@@H](C)CC)C(=O)O
< 0.1 | CC[C@@H](C)[C@H](NC(=O)C1CCN1C(=O)[C@H](Cc1c[nH]cn1)NC(=O)[C@@H](NC(=O)[C@H](Cc1ccc(O)cc1)NC(=O)[C@@H](NC(=O)[C@H](CCCN=C(N)N)NC(=O)CNC)C(C)C)[C@@H](C)CC)C(=O)O (stereo not given in full)
< 0.1 | CC[C@@H](C)[C@H](NC(=O)C1CCN1C(=O)[C@H](Cc1c[nH]cn1)NC(=O)[C@@H](NC(=O)[C@H](Cc1ccc(O)cc1)NC(=O)[C@@H](NC(=O)[C@H](CCCN=C(N)N)NC(=O)C(C)(C)N)C(C)C)[C@@H](C)CC)C(=O)O (stereo not given in full)
35 | CC[C@H](C)[C@H](NC(=O)[C@H](Cc1ccc(O)cc1)NC(=O)[C@@H](NC(=O)[C@@H](N)CCCN=C(N)N)C(C)C)C(=O)N[C@@H](Cc1c[nH]cn1)C(=O)N1CCC1C(=O)N[C@@H](Cc1ccccc1)C(=O)O (stereo not given in full)
34 | CC[C@H](C)[C@H](NC(=O)[C@H](Cc1ccc(O)cc1)NC(=O)[C@@H](NC(=O)[C@H](CCCN=C(N)N)NC(=O)C(C)(C)N)C(C)C)C(=O)N[C@@H](Cc1c[nH]cn1)C(=O)N1CCC1C(=O)N[C@@H](Cc1ccccc1)C(=O)O (stereo not given in full)
184 | CC[C@H](C)[C@H](NC(=O)[C@H](Cc1ccc(O)cc1)NC(=O)[C@@H](NC(=O)[C@H](CCCN=C(N)N)NC(=O)CNC)C(C)C)C(=O)N[C@@H](Cc1c[nH]cn1)C(=O)N1CCCC[C@@H]1C(=O)N[C@@H](Cc1ccccc1)C(=O)O
< 0.1 | CC[C@@H](C)[C@H](NC(=O)[C@H]1CCCCN1C(=O)[C@H](Cc1c[nH]cn1)NC(=O)[C@@H](NC(=O)[C@H](Cc1ccc(O)cc1)NC(=O)[C@@H](NC(=O)[C@H](CCCN=C(N)N)NC(=O)C(C)(C)N)C(C)C)[C@@H](C)CC)C(=O)O
160 | CC[C@H](C)[C@H](NC(=O)[C@H](Cc1ccc(O)cc1)NC(=O)[C@@H](NC(=O)[C@H](CCCN=C(N)N)NC(=O)CNC)C(C)C)C(=O)N[C@@H](Cc1c[nH]cn1)C(=O)N1CCC[C@H]1C(=O)N[C@@H](Cc1ccccc1)C(=O)O
0.1 | CC[C@H](C)[C@H](NC(=O)[C@@H]1CCCN1C(=O)[C@H](Cc1c[nH]cn1)NC(=O)[C@@H](NC(=O)[C@H](Cc1ccc(O)cc1)NC(=O)[C@@H](NC(=O)[C@H](CCCN=C(N)N)NC(=O)CNC)C(C)C)[C@@H](C)CC)C(=O)O
65 | CC[C@H](C)[C@H](NC(=O)[C@H](Cc1ccc(O)cc1)NC(=O)[C@@H](NC(=O)[C@H](CCCN=C(N)N)NC(=O)C(C)(C)N)C(C)C)C(=O)N[C@@H](Cc1c[nH]cn1)C(=O)N1CCCC[C@@H]1C(=O)N[C@@H](Cc1ccccc1)C(=O)O

Molecular target: T1, Angiotensin II receptor (Rattus norvegicus, UniProt P29089+P25095+P35351)
T1 sequence (P29089 whole entry): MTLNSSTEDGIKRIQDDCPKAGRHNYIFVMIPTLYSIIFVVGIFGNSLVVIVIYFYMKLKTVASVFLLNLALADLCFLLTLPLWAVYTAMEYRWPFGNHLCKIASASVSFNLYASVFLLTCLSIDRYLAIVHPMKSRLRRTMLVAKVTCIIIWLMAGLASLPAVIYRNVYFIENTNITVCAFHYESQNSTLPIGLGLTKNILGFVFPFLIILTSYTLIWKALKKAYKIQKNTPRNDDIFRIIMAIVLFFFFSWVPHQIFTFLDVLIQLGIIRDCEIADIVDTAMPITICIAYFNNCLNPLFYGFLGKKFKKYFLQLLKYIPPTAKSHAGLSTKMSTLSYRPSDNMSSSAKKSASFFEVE
T1 sequence (P25095 whole entry): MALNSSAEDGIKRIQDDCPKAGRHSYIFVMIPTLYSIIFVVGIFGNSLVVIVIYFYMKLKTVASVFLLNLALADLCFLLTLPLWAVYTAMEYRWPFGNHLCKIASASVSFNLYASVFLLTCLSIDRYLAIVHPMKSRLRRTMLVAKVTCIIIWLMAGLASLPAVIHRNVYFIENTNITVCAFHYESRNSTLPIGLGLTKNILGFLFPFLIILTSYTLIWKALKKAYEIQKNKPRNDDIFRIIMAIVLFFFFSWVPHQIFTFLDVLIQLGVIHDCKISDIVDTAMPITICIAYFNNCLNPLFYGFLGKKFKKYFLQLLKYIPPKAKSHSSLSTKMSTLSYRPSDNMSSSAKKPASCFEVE
T1 sequence (P35351 whole entry): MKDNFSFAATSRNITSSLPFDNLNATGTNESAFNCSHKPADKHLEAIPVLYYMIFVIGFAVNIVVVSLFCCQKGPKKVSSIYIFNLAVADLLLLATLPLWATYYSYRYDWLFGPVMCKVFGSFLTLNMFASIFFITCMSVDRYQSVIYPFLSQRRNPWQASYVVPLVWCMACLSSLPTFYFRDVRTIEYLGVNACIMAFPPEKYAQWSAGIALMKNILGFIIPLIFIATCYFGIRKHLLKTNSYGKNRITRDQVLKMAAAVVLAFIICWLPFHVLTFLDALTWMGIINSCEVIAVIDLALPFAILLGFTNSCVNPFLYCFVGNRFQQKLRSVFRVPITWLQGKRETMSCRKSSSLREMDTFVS
Assay: Antagonistic activity (pA2) was determined as the negative logarithm of the concentration required to reduce the response to an EC50 dose of ANG II to the response to half the EC50.
Type: functional
Procedure, shortened: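 Isolated uterine horns (defatted) from diethylstilbestrol-primed virgin Sprague–Dawley rats (150–250 g), held under 1-g tension in a 3-mL bath of 150 mM NaCl, 5.6 mM KCl, 0.18 mM NaHCO3, 1.4 mM glucose, pH 7.0, oxygenated. Isotonic contractions recorded. Human ANGII as standard; values are means of the stated number of experiments.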

pA2 | SMILES
7.1 | CC[C@H](C)[C@H](NC(=O)[C@@H]1CCN1C(=O)[C@H](Cc1c[nH]cn1)NC(=O)[C@@H](NC(=O)[C@H](Cc1ccc(O)cc1)NC(=O)[C@@H](NC(=O)[C@H](CCCN=C(N)N)NC(=O)C(C)(C)N)C(C)C)[C@@H](C)CC)C(=O)O
8.3 | CC[C@H](C)[C@H](NC(=O)[C@@H]1CCCCN1C(=O)[C@H](Cc1c[nH]cn1)NC(=O)[C@@H](NC(=O)[C@H](Cc1ccc(O)cc1)NC(=O)[C@@H](NC(=O)[C@H](CCCN=C(N)N)NC(=O)CNC)C(C)C)[C@@H](C)CC)C(=O)O
7.9 | CC[C@H](C)[C@H](NC(=O)[C@@H]1CCN1C(=O)[C@H](Cc1c[nH]cn1)NC(=O)[C@@H](NC(=O)[C@H](Cc1ccc(O)cc1)NC(=O)[C@@H](NC(=O)[C@H](CCCN=C(N)N)NC(=O)CNC)C(C)C)[C@@H](C)CC)C(=O)O
7.7 | CC[C@H](C)[C@H](NC(=O)[C@H](Cc1ccc(OC)cc1)NC(=O)[C@@H](NC(=O)[C@H](CCCN=C(N)N)NC(=O)CNC)C(C)C)C(=O)N[C@@H](Cc1c[nH]cn1)C(=O)N1CCC[C@H]1C(=O)N[C@@H](Cc1ccccc1)C(=O)O
7.6 | CC[C@H](C)[C@H](NC(=O)[C@@H]1CCCCN1C(=O)[C@H](Cc1c[nH]cn1)NC(=O)[C@@H](NC(=O)[C@H](Cc1ccc(O)cc1)NC(=O)[C@@H](NC(=O)[C@H](CCCN=C(N)N)NC(=O)C(C)(C)N)C(C)C)[C@@H](C)CC)C(=O)O
6.5 | CC[C@H](C)[C@H](NC(=O)[C@H](Cc1ccc(OC)cc1)NC(=O)[C@@H](NC(=O)[C@H](CCCN=C(N)N)NC(=O)CNC)C(C)C)C(=O)N[C@@H](Cc1c[nH]cn1)C(=O)N1CCCC[C@H]1C(=O)N[C@@H](Cc1ccccc1)C(=O)O
< 5 | CC[C@H](C)[C@H](NC(=O)[C@H](Cc1ccc(OC)cc1)NC(=O)[C@@H](NC(=O)[C@@H](N)CCCN=C(N)N)C(C)C)C(=O)N[C@@H](Cc1c[nH]cn1)C(=O)N1CC[C@H]1C(=O)N[C@@H](Cc1ccccc1)C(=O)O
7.4 | CC[C@H](C)[C@H](NC(=O)[C@H](Cc1ccc(OC)cc1)NC(=O)[C@@H](NC(=O)[C@H](CCCN=C(N)N)NC(=O)CNC)C(C)C)C(=O)N[C@@H](Cc1c[nH]cn1)C(=O)N1CC[C@H]1C(=O)N[C@@H](Cc1ccccc1)C(=O)O
< 5 | CC[C@H](C)[C@H](NC(=O)[C@H](Cc1ccc(OC)cc1)NC(=O)[C@@H](NC(=O)[C@@H](N)CCCN=C(N)N)C(C)C)C(=O)N[C@@H](Cc1c[nH]cn1)C(=O)N1CCCC[C@H]1C(=O)N[C@@H](Cc1ccccc1)C(=O)O
